Our source for the Activity values is ChEMBL document CHEMBL1817575, “Extended targeting potential and improved synthesis of Microcin C analogs as antibacterials” (Bioorg Med Chem, 2011).

Test [1] has as its system Escherichia coli. In words: Antibacterial activity against Escherichia coli Ara-Yej (BW39758) at <= 0.63 uM after 8 hrs. The test is classed as functional, organism-based. Summed up:
(§1)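 Overnight LB cultures were regrown in fresh LB, with or without 5 mM L-arabinose, to OD600 0.1. Compounds were serially titrated in 96-well plates in LB with or without 5 mM L-arabinose, and cells were added. Plates were incubated at 37 °C, and growth inhibition was read as OD600 after 8 h.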

Test [2] deals with Escherichia coli. In words: Antibacterial activity against yej or pepA,B,N-genes disrupted Escherichia coli after 8 hrs. The class given is functional, organism-based. Summed up: as §1

The structures appear in SMILES notation. Active and inactive are the calls of the source. The calls are words filed in the database; no cut-off is given here. Residues, ends and D or L forms follow the SMILES beside them. *: point of attachment. X7 = CC[C@H](C)[C@H](N*)C(=O)NS(=O)(=O)OC[C@H]1O[C@@H](n2cnc3c(N)ncnc32)[C@H](O)[C@@H]1O; NHTrityl = c1ccc(C(N*)(c2ccccc2)c2ccccc2)cc1; Pbf = Cc1c(C)c(S(=O)(=O)*)c(C)c2c1OC(C)(C)C2; tBu = CC(C)(C)*; For = O=C*

With `CC[C@H](C)[C@H](NC(=O)[C@H](C)NC(=O)[C@H](CC(=O)NC(c1ccccc1)(c1ccccc1)c1ccccc1)NC(=O)CNC(=O)[C@@H](NC(=O)[C@H](CCCNC(=N)NS(=O)(=O)c1c(C)c(C)c2c(c1C)CC(C)(C)O2)NC(=O)[C@H](CCSC)NC=O)[C@@H](C)OC(C)(C)C)C(=O)NS(=O)(=O)OC[C@H]1O[C@@H](n2cnc3c(N)ncnc32)[C@H](O)[C@@H]1O` (For-MR(Pbf)T(tBu)GD(NHTrityl)A-X7), the result in test [1] was Active. Besides, in test [2], the result was inactive.
